Assay results from ChEMBL document CHEMBL1157401, “Anticancer activity of isoobtusilactone A from Cinnamomum kotoense: involvement of apoptosis, cell-cycle dysregulation, mitochondria regulation, and reactive oxygen species” (J Nat Prod, 2008).
The source made the active and inactive calls. The rule behind the calls is not given here.

Tests used:
[1] = test system: A549; test: Antiproliferative activity against human A549 cells at 100 uM after 72 hrs by MTT assay; assay type: functional; conditions: A549, 72 h, values are per cent of control
Method in brief: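 MTT proliferation: A549 grown in medium with 10% FBS to 70-80% confluence, then exposed to compound for 24, 48 or 72 h. MTT added for 3 h at 37 °C, formazan dissolved in 2-propanol, OD 570 nm with 650 nm reference. Expressed as percent of control at 24 h; mean ± SE.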

[2] = test system: A549; test: Cytotoxicity against human A549 cells after 24 hrs by TB dye exclusion assay; assay type: functional, cell-based; conditions: A549, 24 h
[3] = test system: A549; test: Cytotoxicity against human A549 cells after 48 hrs by TB dye exclusion assay; assay type: functional, cell-based; conditions: A549, 48 h
[4] = test system: A549; test: Cytotoxicity against human A549 cells after 72 hrs by TB dye exclusion assay; assay type: functional, cell-based; conditions: A549, 72 h
[5] = test system: A549; test: Cytotoxicity against human A549 cells after 24 hrs by MTT assay; assay type: functional, cell-based; conditions: A549, 24 h
[6] = test system: A549; test: Cytotoxicity against human A549 cells after 48 hrs by MTT assay; assay type: functional, cell-based; conditions: A549, 48 h
[7] = test system: A549; test: Cytotoxicity against human A549 cells after 72 hrs by MTT assay; assay type: functional, cell-based; conditions: A549, 72 h
[8] = test system: A549; test: Cell cycle arrest in human A549 cells assessed as accumulation at G1 phase at 50 uM after 24 hrs; assay type: functional
Method in brief: (§1)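 Flow cytometry of cell cycle: A549 (5 × 10^5 per 60 mm dish) treated next day with 50 or 100 µM for 24, 48 or 72 h. Adherent and floating cells pooled, fixed in PBS-MeOH 1:2 at 4 °C for at least 18 h, then stained 30 min in the dark with PI 50 µg/mL plus RNase A 50 µg/mL. Sub-G1 taken as the subdiploid fraction; at least three runs.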

[9] = test system: A549; test: Cell cycle arrest in human A549 cells assessed as accumulation at S phase at 50 uM after 24 hrs; assay type: functional; method in brief: as §1
[10] = test system: A549; test: Cell cycle arrest in human A549 cells assessed as accumulation at G2/M phase at 50 uM after 24 hrs; assay type: functional; method in brief: as §1
[11] = test system: A549; test: Cell cycle arrest in human A549 cells assessed as accumulation at subG1 phase at 50 uM after 24 hrs; assay type: functional; method in brief: as §1
[12] = test system: A549; test: Cell cycle arrest in human A549 cells assessed as accumulation at G1 phase at 50 uM after 48 hrs; assay type: functional; method in brief: as §1
[13] = test system: A549; test: Cell cycle arrest in human A549 cells assessed as accumulation at S phase at 50 uM after 48 hrs; assay type: functional; method in brief: as §1
[14] = test system: A549; test: Cell cycle arrest in human A549 cells assessed as accumulation at G2/M phase at 50 uM after 48 hrs; assay type: functional; method in brief: as §1
[15] = test system: A549; test: Cell cycle arrest in human A549 cells assessed as accumulation at subG1 phase at 50 uM after 48 hrs; assay type: functional; method in brief: as §1
[16] = test system: A549; test: Induction of apoptosis in human A549 cells assessed as PARP cleavage at 100 uM; assay type: functional, cell-based
[17] = test system: A549; test: Cell cycle arrest in human A549 cells assessed as accumulation at G1 phase at 50 uM after 72 hrs; assay type: functional; method in brief: as §1
[18] = test system: A549; test: Cell cycle arrest in human A549 cells assessed as accumulation at S phase at 50 uM after 72 hrs; assay type: functional; method in brief: as §1
[19] = test system: A549; test: Cell cycle arrest in human A549 cells assessed as accumulation at G2/M phase at 50 uM after 72 hrs; assay type: functional; method in brief: as §1
[20] = test system: A549; test: Cell cycle arrest in human A549 cells assessed as accumulation at subG1 phase at 50 uM after 72 hrs; assay type: functional; method in brief: as §1
[21] = test system: A549; test: Cell cycle arrest in human A549 cells assessed as accumulation at G1 phase at 100 uM after 24 hrs; assay type: functional; method in brief: as §1
[22] = test system: A549; test: Cell cycle arrest in human A549 cells assessed as accumulation at S phase at 100 uM after 24 hrs; assay type: functional; method in brief: as §1
[23] = test system: A549; test: Cell cycle arrest in human A549 cells assessed as accumulation at G2/M phase at 100 uM after 24 hrs; assay type: functional; method in brief: as §1
[24] = test system: A549; test: Cell cycle arrest in human A549 cells assessed as accumulation at subG1 phase at 100 uM after 24 hrs; assay type: functional; method in brief: as §1
[25] = test system: A549; test: Cell cycle arrest in human A549 cells assessed as accumulation at G1 phase at 100 uM after 48 hrs; assay type: functional; method in brief: as §1
[26] = test system: A549; test: Cell cycle arrest in human A549 cells assessed as accumulation at S phase at 100 uM after 48 hrs; assay type: functional; method in brief: as §1
[27] = test system: A549; test: Cell cycle arrest in human A549 cells assessed as accumulation at G2/M phase at 100 uM after 48 hrs; assay type: functional; method in brief: as §1

SMILES: C=C1OC(=O)/C(=C/CCCCCCCCCCCCC)[C@@H]1O [ISOOBTUSILACTONE A]
- growth, % of control at 100 µM [1]: 2.75%
- IC50 [2]: 4170 nM
- IC50 [3]: 891 nM
- IC50 [4]: 724 nM
- IC50 [5]: 5130 nM
- IC50 [6]: 1950 nM
- IC50 [7]: 1020 nM
- Activity [8]: 51.93%
- Activity [9]: 30.81%
- Activity [10]: 17.26%
- Activity [11]: 16.69%
- Activity [12]: 37.37%
- Activity [13]: 46.72%
- Activity [14]: 15.91%
- Activity [15]: 36.73%
- Activity [16]: Active
- Activity [17]: 38.62%
- Activity [18]: 47.74%
- Activity [19]: 13.64%
- Activity [20]: 54.08%
- Activity [21]: 42.88%
- Activity [22]: 38.95%
- Activity [23]: 18.18%
- Activity [24]: 25.63%
- Activity [25]: 43.08%
- Activity [26]: 41.33%
- Activity [27]: 15.59%
